Screens as filed in PubChem.
This is a sample that favours compounds with a hit; in the whole collection about 3.9% have one here.
HCV NS3 hel inh – inhibitors of Hepatitis C virus NS3 helicase; NS3 helicase DNA unwinding, Cy5 molecular beacon fluorescence; inhibition, % at 10.9 µM; 0.56% of 290,000 active; AID 1800;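 active = inhibition above the mean of all tested compounds plus 3 SD, set per campaign, cut at about 35% in these data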;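 also: 0% = DMSO wells and 100% = thioflavine S control wells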
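Material: hepatitis C virus NS3 helicase domain fragment enzyme; measured by: Cy5 fluorescence, 0 and 60 min reads; control set: DMSO and thioflavine S; incubation: 60 min unwinding reaction at 25 °C after ATP addition; read-out basis: % inhibition from 60/0 min fluorescence ratio, DMSO 0%, thioflavine S 100%; repeats: singlicate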
HSP90 inh – blocks HSP90-mediated luciferase refolding in reticulocyte lysate; Rabbit reticulocyte lysate, luciferase refolding luminescence, 3 h; AID 1789; inhibition, % at 5.6 µM; 0.91% of 290,000 active;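 active = inhibition above the screen-wide mean plus 3 SD, computed separately per campaign, cut at about 16% in these data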;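 also: 0% = DMSO wells and 100% = 60 µM geldanamycin wells; inhibitors lower the luminescence because luciferase stays unfolded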
HSF1 inh – HSF1 inhibition; activity change, negative = inhibition, % at 7.5 µM (by protocol); NIH3T3-HGL HSE-luciferase, MG132-induced, luminescence 8 h; active compounds read low; 0.77% of 300,000 active;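 active = more than half of replicate wells show activity change below -50%, luminescence cut by over half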;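 also: luciferase reports HSF-1 transcriptional activity via heat shock element; 0% = median of DMSO wells and -100% = zero luminescence signal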
HSF-1 act – increases HSF-1 driven luciferase reporter signal; NIH3T3-HGL HSF-1 luciferase reporter, MG132, 8 h; 100% = twice DMSO control signal; activation, % at 9 µM; 1.7% of 300,000 active; AID 504408;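 active = mean replicate activation of at least 50% with a set share of replicates each reaching 50%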;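 also: 0% = median of the neutral control wells and 100% = twice that signal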
DNA FID counter – counter-screen for HCV NS3 helicase inhibitors: DNA intercalator displacement. AID 1845. 0.17% of 290,000 active. DNA fluorescent intercalator displacement, fluorescence. inhibition, % at 7.9 µM; in the data active = inhibition above about 37%;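 also: 0% = vehicle and 100% = reference compound; higher means more ethidium bromide displaced from hairpin DNA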
HCV core dimer – HCV core protein dimerization inhibition | TR-FRET GST/Flag-core106 dimerization, 1536-well | inhibition, % at 5 µM | 0.33% of 300,000 active | AID 1899;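 active = inhibition above the mean of all tested compounds plus 3 SD, set per screening campaign, cut at about 45% in these data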
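Assay system: tagged HCV core106 pair (GST and Flag); medium: KF-containing HEPES buffer, pH 7.45, DTT, CHAPS, BSA; also added: Eu donor and XL665 acceptor anti-tag antibodies; dosing: 5 µM single dose; timing: compound-protein-antibody incubation 4 h at 22.5 °C; signal: TR-FRET 671 and 617 nm emission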
HSP90 confirm – confirmation of HSP90 inhibitors; shares compounds with HSP90 inh; rabbit reticulocyte lysate, luciferase refolding luminescence, 3 h; inhibition, % at 5.9 µM; 64% of 2,300 active; in the data active = inhibition above about 18%;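 also: 0% = vehicle wells and 100% = reference inhibitor wells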
FLuc counter – counter-screen for HSP90 inhibitors: inhibitors of firefly luciferase; purified native firefly luciferase, luminescence; shares compounds with HSP90 inh; inhibition, % at 5.9 µM; AID 1847; 48% of 2,300 active;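 active = inhibition above the mean inhibition of all tested sample wells plus 3 SD, cut at about 10% in these data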;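 also: 0% = DMSO with luciferase and 100% = wells lacking luciferase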
Target sequence (P08659 whole entry, looked up): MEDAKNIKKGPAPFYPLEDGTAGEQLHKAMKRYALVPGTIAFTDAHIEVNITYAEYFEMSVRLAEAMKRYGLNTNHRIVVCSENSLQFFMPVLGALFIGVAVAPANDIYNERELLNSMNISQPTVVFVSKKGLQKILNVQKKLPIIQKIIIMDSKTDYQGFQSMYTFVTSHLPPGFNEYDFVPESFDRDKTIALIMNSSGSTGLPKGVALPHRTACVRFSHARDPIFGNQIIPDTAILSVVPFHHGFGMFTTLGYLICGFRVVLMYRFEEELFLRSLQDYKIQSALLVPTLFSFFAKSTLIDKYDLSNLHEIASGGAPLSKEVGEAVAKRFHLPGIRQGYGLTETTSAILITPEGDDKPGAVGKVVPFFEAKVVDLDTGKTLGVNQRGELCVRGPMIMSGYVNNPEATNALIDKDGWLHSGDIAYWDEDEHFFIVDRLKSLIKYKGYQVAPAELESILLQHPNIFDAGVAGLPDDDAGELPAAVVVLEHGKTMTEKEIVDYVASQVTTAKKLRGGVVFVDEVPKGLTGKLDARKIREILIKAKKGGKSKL
Starred values were filed as active, the others as inactive.

For Nc1nc(-c2ccc(C(=O)O)cc2)cs1 the results were HCV NS3 hel inh 1, HSP90 inh 2, HSF1 inh -7, HSF-1 act -5, DNA FID counter 0 and HCV core dimer -6.
`COc1cccc(CNC(=O)C2=C(C)C(=O)OC23CCC(C)CC3)c1` (stereo unspecified) gave HCV NS3 hel inh 3, HSP90 inh 35*, HSF1 inh -4, HSF-1 act -4, DNA FID counter -13, HCV core dimer 2, HSP90 confirm -2 and FLuc counter -4.
`COc1cc(C(=O)NCc2nnc(SCC(=O)N3CCC(C)CC3)o2)cc(OC)c1OC` gave HCV NS3 hel inh -3, HSP90 inh 1, HSF1 inh -1, HSF-1 act 4, DNA FID counter -21 and HCV core dimer 1.
For Cc1ccc(C(CNS(=O)(=O)c2ccc([N+](=O)[O-])cc2)N2CCN(C)CC2)cc1 (stereo unspecified) the results were HSF1 inh -6, HSF-1 act -4 and HCV core dimer -3.
CN(C)c1ccc(/C=C2\SC(N3CCCCC3)=NC2=O)cc1 was read as HCV NS3 hel inh 11, HSP90 inh 45*, HSF1 inh inconclusive, HSF-1 act -62, DNA FID counter -29, HCV core dimer -23, HSP90 confirm 55* and FLuc counter 60*.
For Brc1cc2c(cc1/C=N/Nc1nc(N3CCCC3)nc(N3CCOCC3)n1)OCO2 the results were HCV NS3 hel inh -7, HSP90 inh 1, HSF1 inh -2, HSF-1 act -9, DNA FID counter -11 and HCV core dimer 7.
Screening COc1ccc(Cl)cc1Nc1nc(-c2sc(NC(=O)c3ccccc3)nc2C)cs1 returned HCV NS3 hel inh -11, HSP90 inh 40*, HSF1 inh 5, HSF-1 act 9, DNA FID counter 6, HCV core dimer 29, HSP90 confirm 24* and FLuc counter -3.
Screening COc1ccc(CCNC(=O)CCn2c(=O)c3cccn3c3ccc(F)cc32)c(OC)c1OC returned HCV NS3 hel inh 0, HSP90 inh -1, HSF1 inh 4, HSF-1 act -5, DNA FID counter -47 and HCV core dimer 0.
`Cc1cc(C)n2nc(CC(=O)NC3CCCCCC3)nc2n1` gave HCV NS3 hel inh 3, HSP90 inh -1, HSF1 inh -7, HSF-1 act -19, DNA FID counter -2 and HCV core dimer -1.
`CCN(CC)c1ccc(/C=C(\C#N)c2ccccn2)cc1` gave HCV NS3 hel inh -15, HSP90 inh 21*, HSF1 inh -58*, HSF-1 act -64, DNA FID counter -8, HCV core dimer 0, HSP90 confirm 70* and FLuc counter 60*.
`COc1ccc(NC(=O)COC(=O)c2cnccn2)cc1Cl` gave HCV NS3 hel inh 4, HSP90 inh 0, HSF1 inh -7, HSF-1 act 7, DNA FID counter 5 and HCV core dimer -2.
Cc1nc2ccccc2c2oc(C(=O)Nc3ccc(C(C)C)cc3)cc12 was read as HCV NS3 hel inh -20, HSP90 inh 0, HSF1 inh -7, HSF-1 act -9, DNA FID counter -21 and HCV core dimer -4.
`O=S(=O)(NC1CC2CCC1C2)c1ccc(Br)cc1` (stereo unspecified) gave HCV NS3 hel inh -6, HSP90 inh -6, HSF1 inh 7, HSF-1 act -1, DNA FID counter -15 and HCV core dimer 0.
For CC(C)c1ccc(/C=C2\SC(N3CCCC3)=NC2=O)cc1 the results were HCV NS3 hel inh 4, HSP90 inh 19*, HSF1 inh 2, HSF-1 act -17, DNA FID counter -27, HCV core dimer 0, HSP90 confirm 4 and FLuc counter 3.
Screening O=C(CN1C(=O)c2ccccc2S1(=O)=O)c1ccc2c(c1)OCCCO2 returned HCV NS3 hel inh -3, HSP90 inh 80*, HSF1 inh -88*, HSF-1 act -90, DNA FID counter -6, HCV core dimer -2, HSP90 confirm 82* and FLuc counter -19.
`CC(=O)c1cccc(OCC(=O)Nc2cc(S(=O)(=O)N3CCOCC3)ccc2N2CCCC2)c1` gave HSF1 inh 2, HSF-1 act -2 and HCV core dimer 2.
